# SUMO1 PPI mod: alters human SUMO1 binding to SIM partners. SUMO1 binding to a labelled peptide, TR-FRET, 1 h. inhibition, % at 20 µM. hit rate 0.33% among 360,000. AID 602429; in the data active = inhibition above about 37%
# STEP block: STEP (human) phosphatase inhibition | hit rate 0.25% among 360,000 | P54829 | recombinant STEP, OMFP fluorogenic substrate, fluorescence | inhibition, % at 20 µM | AID 588621;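 active = inhibition at 20 µM, scaled per plate between control wells, above about 37%, limit read from the data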;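 note: 0% = DMSO with enzyme and substrate and 100% = substrate only without enzyme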
#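 medium = Bis-Tris buffer pH 6.0, 2.5 mM DTT, 0.005% Tween 20 | test system = STEP (striatal-enriched tyrosine phosphatase) enzyme, cell-free | measure = normalized % inhibition | compound dosing = 20 µM, 1% DMSO | also added = 25 µM OMFP | schedule = reaction 20 min, ambient temperature | measured by = fluorescence read at 480 nm ex / 540 nm em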
# Scp1 inh: inhibitors of human Scp-1 phosphatase. Q9GZU7. AID 493091. Recombinant Scp1, phosphopeptide, malachite green phosphate absorbance. inhibition, % at 20 µM. hit rate 0.88% among 340,000;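 active = inhibition above about 50% at 20 µM, limit read from the data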;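 note: plate controls were DMSO wells with enzyme for no effect and wells lacking enzyme for full effect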
# Target sequence (Q9GZU7 76-261 limits assumed): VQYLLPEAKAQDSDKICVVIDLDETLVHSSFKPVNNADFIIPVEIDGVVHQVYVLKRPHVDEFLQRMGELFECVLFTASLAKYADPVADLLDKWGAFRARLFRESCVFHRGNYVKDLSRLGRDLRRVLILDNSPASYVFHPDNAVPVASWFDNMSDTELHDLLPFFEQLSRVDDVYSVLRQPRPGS
#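 Material – SCP-1 phosphatase catalytic domain, residues 76-261 · Buffer or medium – Acidic Tris acetate buffer with magnesium and detergent · Also added – Phospho 17-mer peptide substrate · Compound – single 20 µM dose, 1% DMSO · Times – 45 min room-temperature reaction, 5 min colour, 30 min stabiliser · Technique – Phosphate-binding colour reagent, absorbance read at 630 nm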
# DNMT1 block: DNMT1 (human) enzyme inhibition | P26358 | inhibition (reported as % activation of signal), % at 10 µM | hit rate 0.83% among 360,000 | DNMT1 molecular beacon, Hinp1I cleavage, fluorescence; in the data active = inhibition above about 50%
# Casp6 inh: inhibitors of human caspase-6; P55212; purified caspase-6, Z-VEID-R110 cleavage fluorescence; inhibition, % at 12.5 µM; hit rate 0.53% among 350,000; AID 686996;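 active = mean inhibition across replicates at least about 35%, with every replicate also reaching that limit, limit read from the data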;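 note: 0% = median of neutral control wells and 100% = no fluorescence left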
# Target sequence (P55212 24-179 limits assumed): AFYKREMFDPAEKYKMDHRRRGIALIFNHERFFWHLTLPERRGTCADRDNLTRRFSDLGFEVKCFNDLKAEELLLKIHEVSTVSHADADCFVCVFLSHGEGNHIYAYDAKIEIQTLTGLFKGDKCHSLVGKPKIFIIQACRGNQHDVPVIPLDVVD
# Target sequence (P55212 194-293 limits assumed): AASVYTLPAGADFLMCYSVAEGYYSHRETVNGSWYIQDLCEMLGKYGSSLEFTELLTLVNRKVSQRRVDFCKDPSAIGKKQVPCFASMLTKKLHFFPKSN
# LMPTP block: LMPTP (human) inhibition | inhibition, % at 20 µM | P24666 | hit rate 0.22% among 360,000 | recombinant LMPTP-A, OMFP fluorogenic substrate, fluorescence intensity;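 active = compounds that cut the enzyme signal by at least half of the control window in the single-dose screen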;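 note: plate controls were DMSO wells with enzyme plus substrate for no effect and substrate without enzyme for full effect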
# Target sequence (P24666 whole entry, looked up): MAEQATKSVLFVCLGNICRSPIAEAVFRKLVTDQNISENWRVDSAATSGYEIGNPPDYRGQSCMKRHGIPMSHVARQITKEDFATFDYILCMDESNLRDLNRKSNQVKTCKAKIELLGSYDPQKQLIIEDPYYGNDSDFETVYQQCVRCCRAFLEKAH
#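 Test system: LMPTP-A phosphatase enzyme; input: 0.625 nM LMPTP-A final; reagent: OMFP substrate, 400 µM final; compound dosing: 20 µM single dose, 3% DMSO; incubation: 50 min dark incubation at room temperature; measured by: endpoint fluorescence intensity from OMFP dephosphorylation; measure: % inhibition relative to no-enzyme and uninhibited control wells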
# Scp1 confirm: confirmation of human Scp-1 phosphatase inhibitors | recombinant SCP-1 catalytic domain, phosphate release, malachite green absorbance | shares compounds with Scp1 inh | inhibition, % at 20 µM | hit rate 61% among 2,500 | AID 540281;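 active = inhibition of at least 30% at 20 µM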;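 note: plate controls were DMSO with enzyme for no effect and buffer wells lacking enzyme for full effect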
# MG interference: interferes with malachite green readout, flagging false Scp-1 hits; shares compounds with Scp1 inh; Colorimetric interference counterscreen, malachite green absorbance 630 nm; apparent inhibition (interference), % at 20 µM; 2,500 tested, under 10 active; AID 540313;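 active = inhibition of at least 30% at 20 µM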;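 note: compounds added after enzyme reaction finished so only phosphate colour detection is probed; plate controls were DMSO wells with completed Scp-1 reaction for no effect and substrate wells lacking enzyme for full effect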
# Scp-1 Tm shift: Scp-1 (human) binding by thermal shift | shares compounds with Scp1 inh | Recombinant SCP1, Sypro Orange thermal shift Tm | thermal shift relative to vanadate control, % at 40 µM | hit rate 25% among 1,500;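 active = substances whose mean melting-temperature shift, as a percentage of the reference inhibitor's shift, reaches about 5.3%, limit read from the data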;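 note: 0% = Tm of DMSO wells and 100% = Tm with sodium orthovanadate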
# Beacon interf DR: counter-screen for DNMT1 inhibitors: spectral interference, dose response; shares compounds with DNMT1 block; molecular beacon fluorescence; IC50, µM; 200 tested, under 10 active; AID 602382
# DNMT1 inh conf: DNMT1 inhibition confirmation, single concentration; AID 602385; hit rate 8% among 2,300; inhibition, % at 10 µM; shares compounds with DNMT1 block; DNMT1 molecular beacon HinP1I cleavage, fluorescence;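 active = average inhibition of at least 30% in the single-concentration confirmation test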
# DNMT1 interf: beacon fluorescence artifact counter-screen; shares compounds with DNMT1 block; activation (fluorescence interference), % at 10 µM; DNMT1 molecular beacon spectral interference counterscreen, fluorescence 485/520; hit rate 1% among 2,300; AID 602387;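 active = activation of at least 30% at 10 µM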;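 note: DNMT1 catalytic domain with a HinP1I cleavage step and a FAM/dabcyl DNA beacon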
# STEP conf: STEP (human) phosphatase inhibition, single concentration confirmation | shares compounds with STEP block | recombinant STEP, OMFP fluorogenic substrate, fluorescence | inhibition, % at 20 µM | hit rate 32% among 520 | AID 623866;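 note: 0% = enzyme with substrate plus DMSO and 100% = substrate without enzyme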
# Numbers without * were called inactive; / = no result shown. In the library only some 1.7% were active in any assay of this set; here they are far more common. Unless noted, the rule behind the calls is not given here.
SMILES,SUMO1 PPI mod,STEP block,Scp1 inh,DNMT1 block,Casp6 inh,LMPTP block,Scp1 confirm,MG interference,Scp-1 Tm shift,STEP conf,others
COc1cccc(C(=O)OCC(=O)Nc2nnc(-c3ccccc3)o2)c1,8,6,-7,1,3,0,/,/,/,/,
O=[N+]([O-])c1ccc(C=NNC(=S)NN=Cc2ccc([N+](=O)[O-])cc2)cc1,92*,96*,88*,88*,-2,75*,55*,-14,12*,8,DNMT1 inh conf=1;DNMT1 interf=-12
O=c1[nH]c(=O)c2nc(-c3ccc(Cl)cc3)cnc2[nH]1,1,1,1,1,0,1,/,/,/,/,
CC1=CC(=O)C=C(C)C1=NOc1ccc([N+](=O)[O-])cc1,22,0,1,0,0,0,/,/,/,/,
O=C(N/N=C/c1ccoc1)c1cc(O)cc(O)c1,43*,61*,63*,93*,74*,35,58*,-16,4,98*,Beacon interf DR=>99;DNMT1 inh conf=21;DNMT1 interf=-5
O=C(/C=C/c1ccc(Cl)cc1)NC(=S)Nc1ccc(C(=O)O)cc1,-7,92*,96*,2,1,67*,88*,-8,-2,50*,
Cc1ccc(-n2c(C)nc3oc4ccccc4c(=O)c3c2=O)cc1,25,49*,68*,99*,/,61*,61*,-10,5,85*,DNMT1 inh conf=6;DNMT1 interf=-2
COc1ccc(NC(=O)NNC(=O)c2ccc(-c3ccccc3)cc2)cc1,15,40*,88*,48,-3,29,46*,-14,-15,21,
C/C(=N\NC(=O)c1ccccc1O)c1ccc(NC(=O)Cc2ccccc2)cc1,37,84*,101*,0,36*,59*,84*,-15,0,79*,
O=Cc1cn(-c2ccccc2)nc1-c1cc2cc(O)ccc2oc1=O,44*,60*,64*,3,/,55*,53*,-10,4,79*,
COc1ccc(-c2cnnc(N/N=C/c3ccc(-c4ccc([N+](=O)[O-])cc4)o3)n2)cc1,-9,50*,108*,2,5,57*,49*,-5,4,5,
O=C(O)c1ccccc1/C=N/Nc1ccc(S(=O)(=O)N2CCCC2)cc1[N+](=O)[O-],-23,1,-7,-1,7,2,/,/,/,/,
CCCCn1nnnc1-c1nc2ccccc2[nH]c1=O,-26,/,/,/,1,1,/,/,/,/,
CCc1ccc(NC(=O)CS(=O)CC(=O)Nc2ccc(N3CCOCC3)cc2)cc1 (stereo not given),25,72*,79*,45,0,63*,88*,-14,-10,6,
Cc1cc(C)n2nc(SCC(=O)N3CCC(C)CC3)nc2n1,5,-2,-5,9,1,-1,/,/,/,/,
CC(C)(C)C(=O)NC1(C(F)(F)F)NC(=O)N(c2ccccc2F)C1=O (stereo not given),-3,1,-5,0,-2,0,/,/,/,/,
Cc1ccc2nc(SCC(=O)NCc3ccccc3Cl)nc(=O)n2c1,2,-2,-6,5,-4,0,/,/,/,/,
Cc1ccc(Cn2c(C(C)Nc3nc(-c4ccc(C)cc4)cs3)nc3cc(Cl)c(Cl)cc32)cc1 (stereo not given),110*,78*,61*,78*,/,24,56*,2,4,26,DNMT1 inh conf=11;DNMT1 interf=5
O=C(N/N=C/C=C/c1ccc([N+](=O)[O-])cc1)c1cccs1,-4,96*,101*,97*,/,87*,91*,-6,6.4*,-5,DNMT1 inh conf=11;DNMT1 interf=1
Clc1ccc(Br)cc1-c1nc(-c2ccncc2)no1,2,65*,102*,17,/,72*,35*,-4,-4,28,
O=C1Nc2ccc3sc4ccccc4c3c2C1=O,55*,96*,93*,24,3,77*,79*,-9,8.0*,53*,
O=[N+]([O-])c1ccc(O)c(Nc2ncnc3ccccc23)c1,-10,97*,98*,2,2,91*,81*,-5,3,36*,
CCc1c(C)[nH]n(-c2ccc(Oc3ccccc3)c(S(=O)(=O)O)c2)c1=O,13,53*,79*,66*,/,1,80*,-1,2,36*,
O=C(N/N=C/c1ccc(OC(=O)c2cccs2)cc1)c1cccc(F)c1,-2,43*,95*,64*,1,68*,77*,-16,-31,28*,DNMT1 inh conf=-1;DNMT1 interf=4
CC(=O)NC[C@H]1[C@@H](c2ccccc2)[C@@H](CO)N1C(=O)Cc1cccnc1,/,/,/,/,-1,/,/,/,/,/,
COc1ccc(N2CCN(S(=O)(=O)c3cccc4cccnc34)CC2)cc1,4,6,-12,2,4,0,/,/,/,/,
O=S(=O)(Cc1ccccc1Cl)N1CCN(Cc2ccc3c(c2)OCO3)CC1,2,0,35,-1,/,1,/,/,/,/,
CC(C)(C)C(=O)Nc1c2c(nn1-c1ccc(F)cc1)CSC2,-4,0,-9,2,3,-1,/,/,/,/,
O=C(CCC1CC(=O)Nc2ccccc21)NCc1ccccc1 (stereo not given),-1,-1,-4,-4,1,1,/,/,/,/,
O=C(Nc1ccc(F)cc1)c1ccc(S(=O)(=O)N2CCCC2)cc1,1,-8,2,1,0,-1,/,/,/,/,

# High-throughput results: PubChem BioAssay, several laboratories
